Laboratory results reported in ChEMBL document CHEMBL5247671, “Design and Synthesis of Pyrazole-Based Macrocyclic Kinase Inhibitors Targeting BMPR2” (ACS Med Chem Lett, 2023).

Columns and labels:
[1] = molecular target: T1, Serine/threonine-protein kinase 4 (Homo sapiens) (UniProt Q13043); experiment: Binding affinity to recombinant STK4 (unknown origin) assessed as change in melting temperature at 10 uM by DSF assay
T1 sequence (whole entry): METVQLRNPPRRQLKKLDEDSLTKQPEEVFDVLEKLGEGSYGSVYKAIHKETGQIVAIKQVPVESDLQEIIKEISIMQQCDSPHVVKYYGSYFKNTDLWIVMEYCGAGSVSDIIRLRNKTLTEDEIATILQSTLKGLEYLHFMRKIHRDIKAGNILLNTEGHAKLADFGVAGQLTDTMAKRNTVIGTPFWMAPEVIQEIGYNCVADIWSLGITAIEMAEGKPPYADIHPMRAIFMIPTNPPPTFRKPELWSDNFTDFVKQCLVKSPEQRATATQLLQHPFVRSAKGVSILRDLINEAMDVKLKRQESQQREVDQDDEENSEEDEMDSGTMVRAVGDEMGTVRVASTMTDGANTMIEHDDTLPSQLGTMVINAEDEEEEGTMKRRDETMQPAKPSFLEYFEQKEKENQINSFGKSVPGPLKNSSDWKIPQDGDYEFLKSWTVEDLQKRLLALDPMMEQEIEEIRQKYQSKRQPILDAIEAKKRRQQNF
Procedure, shortened: (§1)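 Differential scanning fluorimetry on an in-house panel of 90 recombinant kinases. Stabilization is read as the shift in melting temperature (ΔTm) relative to ligand-free protein. Staurosporine served as the positive control, and binding was also compared against its ΔTm.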

[2] = molecular target: Vascular endothelial growth factor receptor 1 (Homo sapiens) (UniProt P17948); experiment: Binding affinity to recombinant FLT1 (unknown origin) assessed as change in melting temperature at 10 uM by DSF assay; procedure, shortened: as §1
Vascular endothelial growth factor receptor 1 (Homo sapiens), sequence (P17948 whole entry): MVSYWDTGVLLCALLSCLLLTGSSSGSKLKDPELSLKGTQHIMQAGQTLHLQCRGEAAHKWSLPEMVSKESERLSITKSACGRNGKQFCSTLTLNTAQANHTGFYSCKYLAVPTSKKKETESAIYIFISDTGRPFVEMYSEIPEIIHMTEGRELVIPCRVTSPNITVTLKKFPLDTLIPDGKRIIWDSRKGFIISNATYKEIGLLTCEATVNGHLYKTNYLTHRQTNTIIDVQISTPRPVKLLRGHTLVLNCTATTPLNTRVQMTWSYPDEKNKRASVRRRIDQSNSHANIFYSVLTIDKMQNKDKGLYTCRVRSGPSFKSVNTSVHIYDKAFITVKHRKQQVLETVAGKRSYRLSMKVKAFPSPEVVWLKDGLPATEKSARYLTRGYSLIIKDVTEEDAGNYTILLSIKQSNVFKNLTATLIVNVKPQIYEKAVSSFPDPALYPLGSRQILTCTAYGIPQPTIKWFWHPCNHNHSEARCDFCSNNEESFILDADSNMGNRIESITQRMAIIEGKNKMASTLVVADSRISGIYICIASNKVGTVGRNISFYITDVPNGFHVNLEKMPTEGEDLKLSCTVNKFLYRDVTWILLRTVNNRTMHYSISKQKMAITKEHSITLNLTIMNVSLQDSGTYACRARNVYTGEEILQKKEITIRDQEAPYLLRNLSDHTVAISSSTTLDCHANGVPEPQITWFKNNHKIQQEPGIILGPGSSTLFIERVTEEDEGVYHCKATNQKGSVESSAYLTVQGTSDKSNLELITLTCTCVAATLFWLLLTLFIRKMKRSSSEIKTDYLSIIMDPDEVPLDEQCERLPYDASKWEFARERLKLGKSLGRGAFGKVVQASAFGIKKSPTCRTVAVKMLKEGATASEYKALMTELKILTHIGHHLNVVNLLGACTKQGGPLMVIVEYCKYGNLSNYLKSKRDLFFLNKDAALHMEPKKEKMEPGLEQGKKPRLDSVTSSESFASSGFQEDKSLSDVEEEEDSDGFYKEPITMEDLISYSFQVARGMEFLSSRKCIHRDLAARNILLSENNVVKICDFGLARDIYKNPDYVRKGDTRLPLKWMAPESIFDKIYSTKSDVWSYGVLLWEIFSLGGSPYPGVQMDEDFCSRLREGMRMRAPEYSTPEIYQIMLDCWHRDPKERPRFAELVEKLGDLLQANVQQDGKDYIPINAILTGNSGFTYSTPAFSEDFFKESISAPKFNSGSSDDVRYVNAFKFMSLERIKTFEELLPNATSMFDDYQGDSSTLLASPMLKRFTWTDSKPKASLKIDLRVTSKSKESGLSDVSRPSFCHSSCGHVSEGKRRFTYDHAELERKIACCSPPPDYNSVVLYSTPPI

[3] = molecular target: MAP/microtubule affinity-regulating kinase 3 (Homo sapiens) (UniProt P27448); experiment: Binding affinity to recombinant MARK3 (unknown origin) assessed as change in melting temperature at 10 uM by DSF assay; procedure, shortened: as §1
MAP/microtubule affinity-regulating kinase 3 (Homo sapiens), sequence (P27448 whole entry, looked up, the tested form may be a part): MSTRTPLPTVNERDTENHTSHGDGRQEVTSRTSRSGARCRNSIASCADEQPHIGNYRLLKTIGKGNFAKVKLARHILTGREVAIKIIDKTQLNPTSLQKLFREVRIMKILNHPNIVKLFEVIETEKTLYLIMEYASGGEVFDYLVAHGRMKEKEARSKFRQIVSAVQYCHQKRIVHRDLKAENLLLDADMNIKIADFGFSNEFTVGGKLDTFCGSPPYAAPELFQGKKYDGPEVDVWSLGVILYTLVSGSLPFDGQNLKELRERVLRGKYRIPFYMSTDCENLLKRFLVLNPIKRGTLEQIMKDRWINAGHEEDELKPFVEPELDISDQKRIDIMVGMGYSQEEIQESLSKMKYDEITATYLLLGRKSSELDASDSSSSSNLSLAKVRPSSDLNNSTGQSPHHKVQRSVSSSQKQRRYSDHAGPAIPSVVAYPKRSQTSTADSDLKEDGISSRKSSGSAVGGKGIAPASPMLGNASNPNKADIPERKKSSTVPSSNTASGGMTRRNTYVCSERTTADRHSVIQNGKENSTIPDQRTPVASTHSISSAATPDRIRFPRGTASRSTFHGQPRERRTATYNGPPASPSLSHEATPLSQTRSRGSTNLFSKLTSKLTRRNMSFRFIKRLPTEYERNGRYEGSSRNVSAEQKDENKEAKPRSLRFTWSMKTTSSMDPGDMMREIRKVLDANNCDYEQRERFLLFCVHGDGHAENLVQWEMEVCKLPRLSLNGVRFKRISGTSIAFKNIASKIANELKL

[4] = molecular target: T2, Glycogen synthase kinase-3 alpha (Homo sapiens, UniProt P49840); experiment: Inhibition of N-terminal NanoLuc-fused full length GSK3A (unknown origin) transfected in HEK293T cells incubated for 2 hrs in presence of tracer K8 by NanoBRET assay; type: cell-based
Procedure, shortened: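 Cellular target engagement by NanoBRET in intact cells expressing NanoLuc-fused GSK3A or GSK3B, with EC50 values derived from tracer displacement.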
Target sequence in this assay (P49840 whole entry, the tested form may be a part): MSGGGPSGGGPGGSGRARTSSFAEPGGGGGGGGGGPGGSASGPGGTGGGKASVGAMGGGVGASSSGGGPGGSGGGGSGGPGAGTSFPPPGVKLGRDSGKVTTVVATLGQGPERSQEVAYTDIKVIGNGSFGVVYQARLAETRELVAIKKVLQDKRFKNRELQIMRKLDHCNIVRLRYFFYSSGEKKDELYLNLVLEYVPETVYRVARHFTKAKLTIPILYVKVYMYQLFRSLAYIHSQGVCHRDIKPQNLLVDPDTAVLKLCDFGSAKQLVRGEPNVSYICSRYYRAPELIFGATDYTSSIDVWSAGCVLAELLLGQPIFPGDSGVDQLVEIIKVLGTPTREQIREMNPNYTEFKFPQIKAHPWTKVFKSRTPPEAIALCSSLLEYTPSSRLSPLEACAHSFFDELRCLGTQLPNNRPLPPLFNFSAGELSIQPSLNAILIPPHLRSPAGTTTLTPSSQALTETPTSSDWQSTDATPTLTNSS

[5] = molecular target: T3, Bone morphogenetic protein receptor type-2 (Homo sapiens) (UniProt Q13873); experiment: Binding affinity to recombinant BMPR2 (unknown origin) assessed as change in melting temperature at 10 uM by DSF assay; procedure, shortened: as §1
T3 sequence (whole entry): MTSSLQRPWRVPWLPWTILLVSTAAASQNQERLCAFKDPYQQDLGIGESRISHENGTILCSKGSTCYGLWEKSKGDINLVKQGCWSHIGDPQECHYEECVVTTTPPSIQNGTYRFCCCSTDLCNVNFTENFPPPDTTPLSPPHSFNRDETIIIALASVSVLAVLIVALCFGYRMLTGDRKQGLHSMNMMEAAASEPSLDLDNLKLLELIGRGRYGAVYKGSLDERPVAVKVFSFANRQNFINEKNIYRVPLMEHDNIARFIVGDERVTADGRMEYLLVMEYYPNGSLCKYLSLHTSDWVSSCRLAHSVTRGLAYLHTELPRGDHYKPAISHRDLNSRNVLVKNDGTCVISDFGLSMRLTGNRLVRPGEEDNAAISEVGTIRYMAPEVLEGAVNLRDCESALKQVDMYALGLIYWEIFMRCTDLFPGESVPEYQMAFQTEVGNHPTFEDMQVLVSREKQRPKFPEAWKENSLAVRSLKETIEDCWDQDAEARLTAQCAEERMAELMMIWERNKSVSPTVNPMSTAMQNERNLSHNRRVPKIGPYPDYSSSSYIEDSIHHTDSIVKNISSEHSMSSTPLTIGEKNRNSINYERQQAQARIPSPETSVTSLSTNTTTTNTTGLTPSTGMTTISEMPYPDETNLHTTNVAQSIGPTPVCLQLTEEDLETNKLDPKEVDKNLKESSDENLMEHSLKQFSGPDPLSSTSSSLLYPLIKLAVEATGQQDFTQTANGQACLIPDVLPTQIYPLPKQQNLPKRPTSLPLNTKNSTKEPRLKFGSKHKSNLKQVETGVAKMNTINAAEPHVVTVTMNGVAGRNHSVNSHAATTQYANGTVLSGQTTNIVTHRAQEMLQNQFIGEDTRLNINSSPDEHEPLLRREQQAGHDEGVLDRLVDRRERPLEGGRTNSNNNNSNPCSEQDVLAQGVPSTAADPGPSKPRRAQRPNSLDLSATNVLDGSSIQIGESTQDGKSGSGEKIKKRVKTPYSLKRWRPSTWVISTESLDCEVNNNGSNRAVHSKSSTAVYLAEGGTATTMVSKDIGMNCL

[6] = molecular target: T4, Bone morphogenetic protein receptor type-2 (Homo sapiens, UniProt Q13873); experiment: Inhibition of BMPR2 (unknown origin) assessed as dissociation constant by ITC assay
T4 sequence (Q13873 whole entry): T3 sequence (whole entry)
Procedure, shortened: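 Binding measured by isothermal titration calorimetry against the recombinant BMPR2 kinase domain. Thermodynamic binding parameters, including the dissociation constant, were derived from the titration data.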

[7] = molecular target: Serine/threonine-protein kinase 24 (Homo sapiens) (UniProt Q9Y6E0); experiment: Binding affinity to recombinant MST3 (unknown origin) assessed as change in melting temperature at 10 uM by DSF assay; procedure, shortened: as §1
Serine/threonine-protein kinase 24 (Homo sapiens), sequence (Q9Y6E0 whole entry, looked up): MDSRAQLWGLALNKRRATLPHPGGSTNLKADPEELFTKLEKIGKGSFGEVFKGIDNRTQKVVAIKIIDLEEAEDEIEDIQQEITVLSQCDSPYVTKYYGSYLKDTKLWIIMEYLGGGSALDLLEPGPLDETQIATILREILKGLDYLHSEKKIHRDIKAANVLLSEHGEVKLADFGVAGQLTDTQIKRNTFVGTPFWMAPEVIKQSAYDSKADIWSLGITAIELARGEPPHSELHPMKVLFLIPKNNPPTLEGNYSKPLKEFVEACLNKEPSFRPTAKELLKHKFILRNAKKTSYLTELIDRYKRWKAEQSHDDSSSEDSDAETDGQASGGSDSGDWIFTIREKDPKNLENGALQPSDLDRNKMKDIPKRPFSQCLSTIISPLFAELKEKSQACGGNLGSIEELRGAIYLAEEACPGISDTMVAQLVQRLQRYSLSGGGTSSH

[8] = molecular target: T5, Mitogen-activated protein kinase 15 (Homo sapiens) (UniProt Q8TD08); experiment: Inhibition of recombinant MAPK15 (unknown origin) at 10 uM by DSF assay relative to staurosporine; procedure, shortened: as §1
T5 sequence (whole entry): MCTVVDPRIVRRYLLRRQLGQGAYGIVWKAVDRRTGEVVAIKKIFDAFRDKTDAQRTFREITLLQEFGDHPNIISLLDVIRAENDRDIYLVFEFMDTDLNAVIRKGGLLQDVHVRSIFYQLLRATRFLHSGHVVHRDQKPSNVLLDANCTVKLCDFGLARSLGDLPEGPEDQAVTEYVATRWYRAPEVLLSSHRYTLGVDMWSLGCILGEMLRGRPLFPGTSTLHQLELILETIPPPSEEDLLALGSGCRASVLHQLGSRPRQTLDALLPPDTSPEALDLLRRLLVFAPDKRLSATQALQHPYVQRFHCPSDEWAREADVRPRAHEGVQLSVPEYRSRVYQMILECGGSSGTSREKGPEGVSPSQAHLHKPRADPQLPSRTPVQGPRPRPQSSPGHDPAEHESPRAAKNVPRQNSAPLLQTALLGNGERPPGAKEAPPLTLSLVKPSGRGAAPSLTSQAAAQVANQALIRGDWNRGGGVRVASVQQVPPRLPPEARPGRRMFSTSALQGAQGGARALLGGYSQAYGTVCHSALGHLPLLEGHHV

[9] = molecular target: T2, Glycogen synthase kinase-3 alpha; experiment: Inhibition of GSK3A (unknown origin) assessed as residual activity at 1 uM by Kinomescan assay relative to staurosporine
Target sequence in this assay (P49840 2-483 limits assumed): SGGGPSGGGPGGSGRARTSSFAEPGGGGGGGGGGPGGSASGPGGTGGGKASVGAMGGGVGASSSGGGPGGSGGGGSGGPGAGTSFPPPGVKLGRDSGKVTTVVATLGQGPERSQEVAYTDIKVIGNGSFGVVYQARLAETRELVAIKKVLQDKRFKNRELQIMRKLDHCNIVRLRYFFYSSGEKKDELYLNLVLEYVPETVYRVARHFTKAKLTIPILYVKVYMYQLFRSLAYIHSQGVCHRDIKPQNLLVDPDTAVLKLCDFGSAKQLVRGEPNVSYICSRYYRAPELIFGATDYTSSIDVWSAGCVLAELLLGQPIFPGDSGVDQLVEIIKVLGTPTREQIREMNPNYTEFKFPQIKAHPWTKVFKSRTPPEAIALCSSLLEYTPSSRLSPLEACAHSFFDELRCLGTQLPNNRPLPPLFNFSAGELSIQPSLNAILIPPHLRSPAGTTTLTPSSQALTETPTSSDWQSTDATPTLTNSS

[10] = molecular target: T5, Mitogen-activated protein kinase 15 (Homo sapiens); experiment: Binding affinity to recombinant MAPK15 (unknown origin) assessed as change in melting temperature at 10 uM by DSF assay; procedure, shortened: as §1

O=C1NCCc2ccc(cc2)Nc2nccc(n2)Nc2cc1[nH]n2
ΔTm [1]: 3.2 °C
ΔTm [2]: 4.2 °C
ΔTm [3]: 3.9 °C
IC50 [4]: 11 µM
ΔTm [5]: 5.8 °C
Kd [6]: 0.0835 µM
ΔTm [7]: 3.2 °C
inhibition [8]: 26%
Activity [9]: 16%
ΔTm [10]: 3.8 °C
